Series [1] has as its target T1, Multidrug resistance-associated protein 1 (Homo sapiens, UniProt P33527). The series can be described thus: Inhibition of MRP1 in human 2008/MRP1 cells assessed as potentiation of doxorubicin-induced cytotoxicity by measuring cell survival at 2 uM after 5 days by MTS assay relative to control. Type of series: cell-based. The note with it: 120 h. In a few lines: (§1)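 2008/MRP1 cells (retroviral human MRP1 transfectant; RPMI 1640, 10% FBS) at 4,000 per well, with 100 nM doxorubicin plus crude, unpurified click products in DMSO: 2 µM in the primary screen, 1 µM in the secondary. Incubated 5 days at 37 °C. MTS/PMS added for 2 h at 37 °C, absorbance read at 490 nm. % survival is relative to wells without DOX or product. Run in triplicate, at least three experiments.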
Background: Tetrazolium dyes change colour on reduction, which living cells bring about.

For series [2], the system named is L929. The series can be described thus: Cytotoxicity against mouse L929 cells assessed as reduction in cell survival after 5 days by MTS assay. Type of series: cell-based. The note with it: L929, 120 h.
Series [3] has as its system MRP1. Briefly: in vitro. The note with it: mouse, L929 cells (IC50) versus 2008/MRP1 cells (EC50).
Series [4] deals with T1, Multidrug resistance-associated protein 1. Briefly: Inhibition of MRP1 in human 2008/MRP1 cells assessed as potentiation of doxorubicin-induced cytotoxicity by measuring cell survival at 1 uM after 5 days by MTS assay relative to control. It counts as cell-based. The note with it: 120 h. In a few lines:
as §1

Series [5] is filed under the species Homo sapiens. The series can be described thus: Inhibition of P-gp in human LCC6MDR cells assessed as potentiation of paclitaxel-induced cytotoxicity by measuring fold reduction in paclitaxel IC50 at 1 uM after 5 days by MTS assay relative to paclitaxel alone. Type of series: cell-based.
Series [6] in a line: Cytotoxicity against human 2008/MRP1 cells assessed as cell survival at 2 uM after 5 days by MTS assay relative to control. It counts as cell-based. The note with it: read-out: Survival.

T1 sequence (P33527 whole entry): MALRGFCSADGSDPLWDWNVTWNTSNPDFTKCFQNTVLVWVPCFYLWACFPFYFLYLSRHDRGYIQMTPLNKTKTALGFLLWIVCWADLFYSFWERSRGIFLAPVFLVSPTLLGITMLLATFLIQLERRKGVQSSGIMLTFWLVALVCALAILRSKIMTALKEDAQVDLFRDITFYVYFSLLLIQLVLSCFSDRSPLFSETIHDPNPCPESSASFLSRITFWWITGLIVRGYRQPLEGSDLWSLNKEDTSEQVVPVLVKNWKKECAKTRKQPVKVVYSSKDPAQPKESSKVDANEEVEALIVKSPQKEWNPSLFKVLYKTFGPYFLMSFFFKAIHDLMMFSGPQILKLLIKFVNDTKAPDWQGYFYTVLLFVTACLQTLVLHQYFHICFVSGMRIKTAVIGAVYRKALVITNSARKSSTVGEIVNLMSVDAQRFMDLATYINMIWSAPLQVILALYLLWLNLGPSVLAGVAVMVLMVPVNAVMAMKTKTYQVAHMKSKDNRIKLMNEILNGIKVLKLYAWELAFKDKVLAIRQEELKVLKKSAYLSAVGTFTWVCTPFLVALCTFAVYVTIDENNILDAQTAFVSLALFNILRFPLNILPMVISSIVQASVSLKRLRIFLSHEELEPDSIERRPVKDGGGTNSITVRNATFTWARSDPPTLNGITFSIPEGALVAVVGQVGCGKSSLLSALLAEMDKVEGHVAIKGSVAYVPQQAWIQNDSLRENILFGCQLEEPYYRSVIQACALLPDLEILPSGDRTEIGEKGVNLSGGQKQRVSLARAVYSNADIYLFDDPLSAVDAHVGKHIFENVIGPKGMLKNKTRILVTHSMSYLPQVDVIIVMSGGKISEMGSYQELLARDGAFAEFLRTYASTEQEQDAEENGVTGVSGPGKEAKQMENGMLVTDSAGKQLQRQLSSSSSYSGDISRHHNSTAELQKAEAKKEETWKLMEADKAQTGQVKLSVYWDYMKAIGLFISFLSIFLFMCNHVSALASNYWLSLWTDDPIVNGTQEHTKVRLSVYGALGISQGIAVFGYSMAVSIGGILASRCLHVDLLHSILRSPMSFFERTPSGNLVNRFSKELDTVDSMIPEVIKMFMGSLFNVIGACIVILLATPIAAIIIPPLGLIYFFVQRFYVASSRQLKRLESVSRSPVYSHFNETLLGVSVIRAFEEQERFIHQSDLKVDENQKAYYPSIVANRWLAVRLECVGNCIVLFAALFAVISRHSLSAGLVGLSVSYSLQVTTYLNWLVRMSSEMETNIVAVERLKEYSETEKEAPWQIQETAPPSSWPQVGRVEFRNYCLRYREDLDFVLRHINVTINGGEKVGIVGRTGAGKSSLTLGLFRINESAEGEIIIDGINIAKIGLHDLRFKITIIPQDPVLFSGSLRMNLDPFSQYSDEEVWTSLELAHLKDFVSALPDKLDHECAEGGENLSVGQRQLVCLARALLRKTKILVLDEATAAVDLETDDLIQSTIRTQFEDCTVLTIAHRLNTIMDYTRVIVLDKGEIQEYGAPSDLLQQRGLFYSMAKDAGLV

As a reminder, the IC50 is the concentration that gives 50% inhibition. As for `O=c1cc(-c2ccccc2)oc2cc(OCCN(Cc3ccccc3)Cc3cn(CCOCCOCCOc4ccc(-c5cc(=O)c6cc(F)ccc6o5)cc4)nn3)ccc12`, the Survival is 44% in series [1] and 50% in series [4]. Further, in series [2], the IC50 was over 100 µM. In addition, the selectivity ratio in series [3] was over 641. Besides, the Ratio IC50 in series [5] is 16.9. In series [6], the viability at 120 h, 2 µM was found to be 72%.
Regarding `O=c1cc(-c2ccc(OCCOCCn3cc(CCCCOc4ccc5c(=O)cc(-c6ccccc6)oc5c4)nn3)cc2)oc2ccccc12`, the Survival was 30% in series [1] and 42% in series [4]. Further, the IC50 in series [2] is over 100 µM. In addition, the selectivity ratio in series [3] is over 1150. In addition, the Ratio IC50 in series [5] is 19.8. Also, the viability at 120 h, 2 µM in series [6] was found to be 95%.
On to `O=c1cc(-c2ccccc2)oc2cc(OCCCc3cn(CCOCCOCCOc4ccc(-c5cc(=O)c6cc(F)ccc6o5)cc4)nn3)ccc12`, for which the figures for the Survival in series [1] and in series [4] were 48% and 49%, respectively. Also, the IC50 in series [2] was over 100 µM. Besides, in series [3], the selectivity ratio was over 1050. For the same molecule, in series [5], the Ratio IC50 is 16. Also, in series [6], the viability at 120 h, 2 µM is 88%.
With `O=c1cc(-c2ccccc2)oc2cc(OCCOCc3cn(CCOCCOCCOc4ccc(-c5oc6ccccc6c(=O)c5OCc5ccccc5)cc4)nn3)ccc12`, the Survival in series [1] stood at 45%; in series [4] it was 48%. In addition, the IC50 in series [2] was over 100 µM. The selectivity ratio in series [3] was over 518. The Ratio IC50 in series [5] came out at 46.7. Also, the viability at 120 h, 2 µM in series [6] worked out at 95%.
As for `CN(C)C(=O)CCSC(SCCC(=O)O)c1cccc(/C=C/c2ccc3ccc(Cl)cc3n2)c1` (centres undefined) [MK-571], in series [2], the IC50 is over 100 µM.
`Cc1ccc2oc(-c3ccc(OCCCCc4cn(CCOCCOc5ccc(-c6cc(=O)c7cc(F)ccc7o6)cc5)nn4)cc3)cc(=O)c2c1`: the values for the Survival in series [1] and in series [4] were 30% and 38%, respectively. Moreover, in series [2], the IC50 was over 100 µM. The selectivity ratio in series [3] is over 400. In addition, the Ratio IC50 in series [5] amounted to 99.2. Besides, the viability at 120 h, 2 µM in series [6] amounted to 99%.
For the molecule `Cc1ccc2oc(-c3ccc(OCCCCc4cn(CCOCCOCCOc5ccc(-c6cc(=O)c7cc(F)ccc7o6)cc5)nn4)cc3)cc(=O)c2c1`, the Survival amounted to 34% in series [1] and 41% in series [4]. Also, in series [2], the half-inhibitory concentration (IC50) was over 100 µM. In addition, the selectivity ratio in series [3] was over 461. Also, in series [5], the Ratio IC50 was found to be 99.2. The viability at 120 h, 2 µM in series [6] was found to be 100%.
Consider `O=c1cc(-c2ccc(OCCCc3cn(CCOCCOc4ccc(-c5cc(=O)c6ccccc6o5)cc4)nn3)cc2)oc2ccccc12`, for which the values for the Survival in series [1] and in series [4] were 29% and 51%, respectively. In series [2], the 50% inhibitory concentration (IC50) came out at 60 µM. In addition, in series [3], the selectivity ratio stood at 531. The Ratio IC50 in series [5] came out at 31.7. Further, the viability at 120 h, 2 µM in series [6] was 81%.
With `O=c1cc(-c2ccc(OCCOCCn3cc(CCCOc4ccc(-c5cc(=O)c6ccc(F)cc6o5)cc4)nn3)cc2)oc2ccccc12`, the Survival in series [1] is listed as 21%; in series [4], 29%. In series [2], the IC50 is over 100 µM. The Ratio IC50 in series [5] came out at 63.5. Also, the viability at 120 h, 2 µM in series [6] worked out at 91%.
`O=c1cc(-c2ccc(OCCCc3cn(CCOCCOCCOc4ccc(-c5cc(=O)c6cc(F)ccc6o5)cc4)nn3)cc2)oc2cc(F)ccc12`: the results for the Survival in series [1] and in series [4] were 42% and 48%, respectively. Besides, the IC50 in series [2] is over 100 µM. Further, the selectivity ratio in series [3] was over 971. Also, the Ratio IC50 in series [5] was determined as 22.7. Besides, in series [6], the viability at 120 h, 2 µM was 95%.
In the case of `O=c1cc(-c2ccc(OCCOCCn3cc(CCCOc4ccc5c(=O)cc(-c6ccccc6)oc5c4)nn3)cc2)oc2ccccc12`, the values for the Survival in series [1] and in series [4] were 23% and 30%, respectively. In addition, the IC50 in series [2] is over 100 µM. Further, the selectivity ratio in series [3] is over 662. Moreover, the Ratio IC50 in series [5] worked out at 19.1. In addition, the viability at 120 h, 2 µM in series [6] was 92%.
As for `O=c1cc(-c2ccc(OCCOCCOCCn3cc(CN(CCOc4ccc5c(=O)cc(-c6ccccc6)oc5c4)Cc4ccccc4)nn3)cc2)oc2ccccc12`, the Survival in series [1] was 45%; in series [4] it was 48 to 63%. Besides, in series [2], the IC50 is over 100 µM. Also, the Ratio IC50 in series [5] came to 31.7. Besides, the viability at 120 h, 2 µM in series [6] came out at 74%.
For `O=c1cc(-c2ccc(OCCOCCn3cc(CN(CCOc4ccc5c(=O)cc(-c6ccccc6)oc5c4)Cc4ccccc4)nn3)cc2)oc2ccccc12` the same measures were 26%, 29%, over 100 µM, 38.7 and 97%.
Consider `Cc1ccc2oc(-c3ccc(OCCCCc4cn(CCOCCOCCOc5ccc(-c6cc(=O)c7cc(C)ccc7o6)cc5)nn4)cc3)cc(=O)c2c1`, for which the results for the Survival in series [1] and in series [4] were 38% and 50%, respectively. Further, the IC50 in series [2] is over 50 µM. Also, the selectivity ratio in series [3] was over 365. The Ratio IC50 in series [5] turned out to be 58.8. Besides, in series [6], the viability at 120 h, 2 µM amounted to 100%.
On to `O=c1cc(-c2ccccc2)oc2cc(OCCN(Cc3ccccc3)Cc3cn(CCOCCOc4ccc(-c5cc(=O)c6cc(F)ccc6o5)cc4)nn3)ccc12`, for which the Survival in series [1] is on record as 36%; in series [4], 46%. Also, the IC50 in series [2] was over 100 µM. The selectivity ratio in series [3] is over 645. Besides, the Ratio IC50 in series [5] was 26.5. In addition, in series [6], the viability at 120 h, 2 µM is 87%.
Turning to `O=c1cc(-c2ccccc2)oc2cc(OCCCc3cn(CCOCCOc4ccc5c(=O)cc(-c6ccccc6)oc5c4)nn3)ccc12`, the Survival in series [1] was 45%; in series [4] it was 49%. Besides, the IC50 in series [2] is over 100 µM. Besides, the selectivity ratio in series [3] is over 336. Besides, the Ratio IC50 in series [5] turned out to be 4. In addition, the viability at 120 h, 2 µM in series [6] came out at 98%.
Turning to `Cc1ccc2oc(-c3ccc(OCCCCc4cn(CCOCCOc5ccc6c(=O)cc(-c7ccccc7)oc6c5)nn4)cc3)cc(=O)c2c1`, the Survival came to 34% in series [1] and 46% in series [4]. Further, the IC50 in series [2] was over 100 µM. Moreover, in series [5], the Ratio IC50 stood at 54.7. For the same molecule, the viability at 120 h, 2 µM in series [6] is 93%.
In the case of `O=c1cc(-c2ccc(OCCOCCOCCn3cc(CCCOc4ccc(-c5cc(=O)c6ccc(F)cc6o5)cc4)nn3)cc2)oc2ccccc12`, the results for the Survival in series [1] and in series [4] were 44% and 51%, respectively. Besides, in series [2], the IC50 was over 100 µM. Further, in series [3], the selectivity ratio was over 481. In addition, the Ratio IC50 in series [5] is 4. Moreover, in series [6], the viability at 120 h, 2 µM came to 93%.
In the case of `O=c1cc(-c2ccc(OCCOCCn3cc(COCCOc4ccc5c(=O)cc(-c6ccccc6)oc5c4)nn3)cc2)oc2ccccc12`, the results for the Survival in series [1] and in series [4] were 31% and 46%, respectively. In series [2], the half-maximal inhibitory concentration (IC50) was over 50 µM. Further, the selectivity ratio in series [3] was over 190. Also, the Ratio IC50 in series [5] was 3.3. Moreover, in series [6], the viability at 120 h, 2 µM was determined as 97%.
In the case of `Cc1ccc2oc(-c3ccc(OCCOCCOCCn4cc(CCCOc5ccc(-c6cc(=O)c7ccc(F)cc7o6)cc5)nn4)cc3)cc(=O)c2c1`, the Survival came out at 45% in series [1] and 50% in series [4]. In series [2], the IC50 was over 100 µM. For the same molecule, the selectivity ratio in series [3] is over 826. In series [5], the Ratio IC50 was 36.9. The viability at 120 h, 2 µM in series [6] came out at 95%.
In the case of `O=C(/C=C/c1ccc(OCCCCc2cn(CCOCCOc3ccc(-c4cc(=O)c5ccccc5o4)cc3)nn2)cc1)c1ccccc1O`, the Survival is 39% in series [1] and 56% in series [4]. The viability at 120 h, 2 µM in series [6] came to 83%.

Source of the values: ChEMBL document CHEMBL4257575, “Discovery of Novel Flavonoid Dimers To Reverse Multidrug Resistance Protein 1 (MRP1, ABCC1) Mediated Drug Resistance in Cancers Using a High Throughput Platform with "Click Chemistry"” (J Med Chem, 2018).
